Reference: ChEMBL document CHEMBL2029338, “Synthesis, biological evaluation, and molecular docking studies of benzyl, alkyl and glycosyl [2-(arylamino)-4,4-dimethyl-6-oxo-cyclohex-1-ene]carbodithioates, as potential immunomodulatory and immunosuppressive agents” (Bioorg Med Chem, 2012)
≈ marks a conversion by molar mass, not a printed value.

Experiments:
PBMC [1] = test: Immunosuppressive activity in human PBMC assessed as inhibition of PHA-induced cell proliferation after 72 hrs by [methyl-3H]thymidine incorporation assay; format: functional, cell-based
Outline: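 Human PBMCs from healthy donor venous blood, isolated by density separation and cultured in RPMI-1640 with 10% FBS. Stimulated with PHA in the presence of increasing compound concentrations for 72 h at 37 °C, 5% CO₂. [methyl-³H]thymidine 0.5 µCi/well added for a further 18 h, then harvested and counted by liquid scintillation. Expressed as % of stimulated control, mean ± SD of triplicates; IC50 derived.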

THP-1 [2] = test: Antiinflammatory activity in PMA-stimulated human THP1 cells assessed as inhibition of LPS-induced TNFalpha production at 25 ug/mL after 4 hrs; format: functional; settings: THP-1, 4 h
Outline: (§1)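 THP-1 cells plated at 2.5 × 10⁵ cells/mL and differentiated to macrophage-like cells with PMA (20 ng/mL final) for 24 h at 37 °C, 5% CO₂. Then stimulated with LPS (50 ng/mL final) and treated with test compounds. TNF-α was measured in supernatant at 4 h and IL-1β at 18 h by DuoSet ELISA.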

THP-1 [3] = test: Antiinflammatory activity in PMA-stimulated human THP1 cells assessed as inhibition of LPS-induced IL-1beta production at 25 ug/mL after 18 hrs; format: functional; settings: THP-1, 18 h; outline: as §1
[4] = (§2) Antiinflammatory activity in human whole blood phagocytes assessed as inhibition of respiratory burst measuring ROS after 30 mins by luminol-enhanced chemiluminescence assay; format: functional, cell-based; settings: 0.5 h
Outline: (§3)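 Luminol-enhanced chemiluminescence of whole blood phagocytes. Compounds at 1.0, 10 and 100 µg/mL in HBSS⁺⁺ (with Ca²⁺/Mg²⁺) were incubated with whole blood diluted 1:50 for 30 min at 37 °C. Luminol and serum-opsonized zymosan (S. cerevisiae) were then added. ROS kinetics were monitored by luminometer for 50 min in repeated scan mode, with positive, negative and blank controls.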

J774.2 [5] = test: Antiinflammatory activity in lipopolysaccharide-induced mouse J774.2 cells assessed as inhibition of nitric oxide production at 25 ug/mL after 24 hrs by Griess method; format: functional; settings: J774.2, 24 h
Outline: (§4)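 J774.2 mouse macrophages grown in DMEM with 10% FBS, seeded at 10⁶ cells/mL. NOS-2 induced with E. coli LPS; compounds at 25 µg/mL added right after LPS, 37 °C, 5% CO₂. Supernatant taken at 24 h and nitrite read by Griess reagent (sulfanilamide, then naphthylethylenediamine in 2.5% phosphoric acid), 10 min at 23 °C, A550. Quantified against a sodium nitrite standard curve; mean ± SD of duplicate readings.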

PBMC [6] = test: Immunosuppressive activity against human PBMC assessed as inhibition of PHA/PMA-induced IL2 production after 18 hrs by ELISA
3T3-L1 = test: Cytotoxicity against mouse 3T3L1 cells after 48 hrs by MTT assay; format: cell-based; settings: 3T3-L1, 48 h
Outline: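 3T3-L1 mouse embryo fibroblasts in DMEM with 10% FBS. Plated at 6 × 10⁴ cells/mL for 24 h at 37 °C, 5% CO₂, then exposed to compounds (up to 20 µg/mL) in triplicate for 48 h. Viability by MTT 0.5 mg/mL for 4 h, DMSO solubilization, absorbance at 540 nm; mean ± SD of triplicates.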

CC-1 = test: Cytotoxicity against Wistar rat CC1 cells after 48 hrs by MTT assay; format: cell-based; settings: CC-1, 48 h
Outline: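 Plated at 6 × 10⁴ cells/mL for 24 h at 37 °C, 5% CO₂, then exposed to compounds (up to 20 µg/mL) in triplicate for 48 h. MTT 0.5 mg/mL for 4 h, formazan dissolved in DMSO, A540; mean ± SD of triplicates.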

J774.2 [7] = test: Antiinflammatory activity in lipopolysaccharide-induced mouse J774.2 cells assessed as inhibition of nitric oxide production after 24 hrs by Griess method; format: functional, cell-based; settings: J774.2, 24 h; outline: as §4
Homo sapiens = organism: Homo sapiens; test: as §2; format: functional, cell-based; outline: as §3

SMILES	IC50 [4]	IC50 (J774.2 [7])	IC50 (PBMC [1])	inhibition at 25 µg/mL (THP-1 [2])	inhibition at 25 µg/mL (THP-1 [3])	inhibition at 25 µg/mL (J774.2 [5])	IC50 (PBMC [6])	inhibition (PBMC [1])	IC50 (3T3-L1)	IC50 (CC-1)	inhibition (PBMC [6])	inhibition (Homo sapiens)
CC1(C)CC(=O)C=C(Nc2ccc(Cl)cc2)C1	> 100 µg/mL	63.8 µM	15 µg/mL (≈ 60.1 µM)	-4.3%	17.2%	62.4%	> 20 µg/mL	–	–	–	–	–
CCCCCCCCCCCSC(=S)C1=C(Nc2ccc(Br)cc2)CC(C)(C)CC1=O	> 100 µg/mL	–	> 50 µg/mL	-58.7%	-22.7%	32.1%	> 20 µg/mL	–	–	–	–	–
CC1(C)CC(=O)C(C(=S)SCCO)=C(Nc2ccc(Br)cc2)C1	> 100 µg/mL	–	8.3 µg/mL (≈ 20 µM)	-33.5%	5.5%	37%	> 20 µg/mL	Dose-dependent effect	–	–	Dose-dependent effect	–
CCCCSC(=S)C1=C(Nc2ccc(Br)cc2)CC(C)(C)CC1=O	> 100 µg/mL	–	> 50 µg/mL	-31.4%	–	18.9%	> 20 µg/mL	–	–	–	–	–
CC1(C)CC(=O)C=C(Nc2ccc(Cl)cc2Cl)C1	> 100 µg/mL	–	17.6 µg/mL (≈ 61.9 µM)	6.3%	38.5%	42.1%	> 20 µg/mL	–	–	–	–	–
CC1(C)CC(=O)C=C(Nc2ccc(Br)cc2)C1	> 100 µg/mL	49.1 µM	> 50 µg/mL	-31.4%	-26.8%	62.7%	> 20 µg/mL	–	–	–	–	–
CC(C)=NNC1=C2C(=S)NN=C2CC(C)(C)C1	–	36.4 µM	13.2 µg/mL (≈ 52.7 µM)	–	–	–	14.7 µg/mL (≈ 58.7 µM)	Dose-dependent effect	–	–	Dose-dependent effect	Dose-dependent effect
CCCCCCCCCCCSC(=S)C1=C(Nc2ccc(Cl)cc2)CC(C)(C)CC1=O	> 100 µg/mL	–	> 50 µg/mL	-56.6%	-15.8%	16.5%	> 20 µg/mL	–	–	–	–	–
CC1(C)CC(=O)C(C(=S)SCc2ccccc2)=C(Nc2ccc(Br)cc2)C1	> 100 µg/mL	–	> 50 µg/mL	-50.3%	-158%	38.5%	> 20 µg/mL	–	–	–	–	–
CC1(C)CC(=O)C(C(=S)SCc2ccccc2)=C(Nc2ccc(Cl)cc2)C1	> 100 µg/mL	–	> 50 µg/mL	-21%	13.1%	10.4%	> 20 µg/mL	–	–	–	–	–

Now from value to compound, other results behind:

IC50 [4]	IC50 (J774.2 [7])	SMILES	IC50 (PBMC [1])	inhibition at 25 µg/mL (THP-1 [2])	inhibition at 25 µg/mL (THP-1 [3])	inhibition at 25 µg/mL (J774.2 [5])	IC50 (PBMC [6])	inhibition (PBMC [1])	IC50 (3T3-L1)	IC50 (CC-1)	inhibition (PBMC [6])	inhibition (Homo sapiens)
> 100 µg/mL	–	CC1(C)CC(=O)C(C(=S)SCCO)=C(Nc2ccc(Cl)cc2Cl)C1	> 50 µg/mL	-50.3%	16.5%	44.8%	> 20 µg/mL	–	–	–	–	–
> 100 µg/mL	7.7 µM	CC(=O)OC[C@H]1O[C@@H](SC(=S)C2=C(Nc3ccc(Br)cc3)CC(C)(C)CC2=O)[C@H](OC(C)=O)[C@@H](OC(C)=O)[C@@H]1OC(C)=O	8.8 µg/mL (≈ 12.6 µM)	58.7%	59.2%	68.4%	3.4 µg/mL (≈ 4.85 µM)	Dose-dependent effect	> 20 µg/mL	19.8 µg/mL (≈ 28.3 µM)	Dose-dependent effect	–
5.94 µg/mL	–	CC(=O)OC[C@H]1O[C@@H](SC(=S)C2=C(Nc3ccc(Cl)cc3Cl)CC(C)(C)CC2=O)[C@H](OC(C)=O)[C@@H](OC(C)=O)[C@H]1OC(C)=O	3.9 µg/mL (≈ 5.65 µM)	83.8%	86%	66.8%	2.1 µg/mL (≈ 3.04 µM)	–	> 20 µg/mL	> 20 µg/mL	–	–
> 100 µg/mL	–	CCCCCCCCCCCSC(=S)C1=C(Nc2ccc(Cl)cc2Cl)CC(C)(C)CC1=O	> 50 µg/mL	29.3%	30.3%	39.7%	> 20 µg/mL	–	–	–	–	–
> 100 µg/mL	–	CC1(C)CC(=O)C(C(=S)SCc2ccccc2)=C(Nc2ccc(Cl)cc2Cl)C1	> 50 µg/mL	-50.3%	-119%	39.5%	> 20 µg/mL	–	–	–	–	–
> 100 µg/mL	–	CC1(C)CC(=O)C(C(=S)SCCO)=C(Nc2ccc(Cl)cc2)C1	21 µg/mL (≈ 56.8 µM)	0%	48.1%	43.3%	> 20 µg/mL	–	–	–	–	–
> 100 µg/mL	16.1 µM	CC(=O)OC[C@H]1O[C@@H](SC(=S)C2=C(Nc3ccc(Cl)cc3Cl)CC(C)(C)CC2=O)[C@H](OC(C)=O)[C@@H](OC(C)=O)[C@@H]1OC(C)=O	15.8 µg/mL (≈ 22.9 µM)	-48.2%	–	57.2%	> 20 µg/mL	–	–	–	–	–
90 µg/mL	44.3 µM	CC(=O)OC[C@H]1O[C@@H](SC(=S)C2=C(Nc3ccc(Cl)cc3)CC(C)(C)CC2=O)[C@H](OC(C)=O)[C@@H](OC(C)=O)[C@@H]1OC(C)=O	9.9 µg/mL (≈ 15.1 µM)	83.8%	46.8%	77.3%	3.5 µg/mL (≈ 5.33 µM)	Dose-dependent effect	> 20 µg/mL	> 20 µg/mL	Dose-dependent effect	–
> 100 µg/mL	–	CCCCSC(=S)C1=C(Nc2ccc(Cl)cc2)CC(C)(C)CC1=O	> 50 µg/mL	10.5%	-92.9%	23.6%	> 20 µg/mL	–	–	–	–	–
> 100 µg/mL	–	CCCCSC(=S)C1=C(Nc2ccc(Cl)cc2Cl)CC(C)(C)CC1=O	> 50 µg/mL	-14.7%	-22%	35.2%	> 20 µg/mL	–	–	–	–	–
